Measured values as given in the EternaBench riboswitch data.

Tested on: MS2 coat protein
Assay: apparent Kd, MS2 coat protein; higher = weaker binding; RNA-MaP array; FMN 200 µM where present
How it was run: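 The apparent Kd is reported as the median of filtered per-cluster binding-curve fits. To get these curves, designs transcribed by stalled E. coli RNA polymerase on Illumina sequencing-chip clusters were titrated with SNAP-549-labelled MS2 coat protein from 0.7 or 1.5 nM, doubling to 3 µM. Titrations were run without and then with constant ligand in 100 mM Tris-HCl pH 7.5, 80 mM KCl, 4 mM MgCl2, BSA, DTT, yeast tRNA and Tween-20, and green signal was normalised to red-channel RNA signal and control-cluster median Fmax.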

[1] = designed as: OFF switch for flavin mononucleotide, no ligand
[2] = ligand present: flavin mononucleotide, designed as: OFF switch for flavin mononucleotide
[3] = designed as: ON switch for flavin mononucleotide, no ligand
[4] = ligand present: flavin mononucleotide, designed as: ON switch for flavin mononucleotide

Sequence | apparent Kd [1] | apparent Kd [2] | apparent Kd [3] | apparent Kd [4]
ACAAGAUCAGGAUAUACAUGAGGAUCACCCAUGUAUAUCAAAAAAGGGCCUUCUACAUGUAGAAGGGAUCUUGU | 0.0131 µM | 0.0121 µM | – | –
CACGUCUGAGGAUAUCGUUUUUUGUACAUGAGGAUCACCCAUGUCCAAUUUUGUAUAUUACGAGAAGGCAGUGGAA | 0.0129 µM | 0.0197 µM | – | –
GUUUUUUGUCAUGUACAUGAGGAACAUGAGGAUCACCCAUGUAGAAGGAAUUUUUUUAAGUUUAGUUAGGAUAUACAUAUAUUA | 0.049 µM | 0.0247 µM | – | –
AAAUUGUCAGGAUAUCCUGCUAUACGCAAUAUGUAUUCACGGGAGAAGGGACAUGAGGAUCACCCAUGUUUGAA | 0.0215 µM | 0.03 µM | – | –
GGAAAUCAUGUAGGAUAUGCAUGGCGAAGCUACGCAGAAGGACAUGAGGAUCACCCAUGUUAUAGCGUUCGAGAAAGGAUGCAA | 0.0201 µM | 0.0879 µM | – | –
CGCUGCCACGCAGGAUAUGCAUUGGAUUCCAAUGCAGAAGGGCGAUUACAUGAGGAUCACCCAUGUGUUGGCAGUGAAGAAGAG | – | – | 1.23 µM | 0.0779 µM
UUAAAUCGAAACAUGAGGAUCACCCAUGUGUUGUAAUUAAUAUAGGAUAUGUGUAUACUUUUAUGACAGAAGGAUGAUAAUACU | – | – | 0.0215 µM | 0.0144 µM
CGCGAACAUGAGGAUCACCCAUGUGGGUGGAACGUAGGAUAUACGCAGGUCUUUAAAACGGUAGAAGGACGUUCGC | – | – | 0.452 µM | 0.159 µM
AUUUAAAUGUCAGGAUAUGGUAGUUUAUACUUAUUAGAAGGGAUAAUUAUACUCAAGUACAUGAGGAUCACCCAUGUUAAAUCA | – | – | 0.0219 µM | 0.0215 µM
UCGAACGGAAAUAAAGUAAAUAGACAUGAGGAUCACCCAUGUAAGGAUAUGCCUACUAAAAGUAGGCAGAAGGUACGCGUUCGA | 0.0175 µM | 0.0192 µM | – | –
AGUACAUCAGGAUAUACAUGGAAGAUCAUUAUGACCCAUCUACAUGAGGAUCACCCAUGUAGAAGGGAUGUACA | 0.0246 µM | 0.0169 µM | – | –
CUGAGUAGUCAGGAUAUGUGGUACAAAAGUACUGCAGAAGGGAUUACAUGAGGAUCACCCAUGUUUACUUCAUG | 0.0474 µM | 0.242 µM | – | –
ACCAGAACAUGAGGAUCACCCAUGUAUCUAUACCAAGCGACACAGGAUAUACAAAGCGAAAGCGGGUAGAAGGGUGAUCAUGCA | – | – | 0.0635 µM | 0.182 µM
AAAAAACAUGAGGAUCACCCAUGUGAGGAUAUCUGAAAAAAAAAAAAAAAAAAGAAAAAGAGAAGGCGCAAAGA | 0.124 µM | 0.0652 µM | – | –
UUCAGCUCGUCAGGAUAUACGUCACUGCUUCGGCAGUGUGGUAAGAUCACAUGAGGAUCACCCAUGUAGAAGGGACGAGCUGAU | 0.0119 µM | 0.274 µM | – | –
AUUACAAUUGUAUACAUGAGGAUCACCCAUGUUAUAAGUCAUGAGGAUAUGGUAUUGUAGUUAUUCCAGAAGGCAUAUAGCUAA | – | – | 0.0143 µM | 0.0092 µM
GUCCCACAUGAGGAUCACCCAUGUGAGGAUAUGGAUUCGCUGGCCGUAGCCAGUGGAUCCAGAAGGCGCGUGAU | 0.0735 µM | 0.0772 µM | – | –
GGUCAUCAAGUCAGGAUAUCGUCUGGUCAAUCAGGCGAGAAGGGACAUGAGGAUCACCCAUGUCGACUCAUCAG | 0.0339 µM | 0.139 µM | – | –

Sequence | apparent Kd [1] | apparent Kd [2] | apparent Kd [3] | apparent Kd [4]
AAAAGCUCAGGAUAUACGGUCUGUUGUUGAGAAAUAUCGAAACAUGAGGAUCACCCAUGUAGAAGGGAGCGAAA | 0.223 µM | 0.599 µM | – | –
GGAUAGGACAGAGGAUAUACGUGCUAGAGAUACUAGCAAAAUUUCCUCACAUGAGGAUCACCCAUGUAGAAGGCUGUCCUAACG | 0.0147 µM | 0.497 µM | – | –
CAUUAAUUGAUUAUUGUAUUUAUACAGGAUAUGUAACAUGAGGAUCACCCAUGUAUACAUGGGAAACAGAAGGGUAUUUAUAGA | 0.0319 µM | 0.0255 µM | – | –
UAUUAGAUCCGAGGAUAUCCUUUUUUCUUACAUGAGGAUCACCCAUGUAAAGGGAUUGAGUUGUAGGAGAAGGCGGAUUUAGUU | – | – | 0.0334 µM | 0.0151 µM
GUCCUACAUGAGGAUCACCCAUGUGAGGAUAUGGUUUCGCUGGCCGUAGCCAGUGGAACCAGAAGGCGCGUGAU | 0.0653 µM | 0.0734 µM | – | –
GAGCGAAAGCUCAAUGUCGAUAGCAGAAGGACAUGUAAAUACAUGAAAACAUGAGGAUCACCCAUGUAGGAUAUGCUAUCGACU | 0.00546 µM | 0.0127 µM | – | –
CUGUAUGAUGUAGGAUAUACUUUAAUAUUGUAAGUAGAAGGACAUGAGGAUCACCCAUGUAUAUAAAUUUUAAUUAUUUUUGCG | 0.0512 µM | 0.0393 µM | – | –
GCCAUCGCAUGAGGAUAUGGUCUGCUUUGCAGACCAGAAGGCAUGUCAUAAGACAUGAGGAUCACCCAUGUAGUUAAGAUGGCA | – | – | 0.8 µM | 0.0439 µM
AAGUAGGUAGGAUAUACAUGGAUAUACAUUCAUGUGGACCUACAUGAGGAUCACCCAUGUAGAAGGACCUACUA | 0.0369 µM | 0.0791 µM | – | –
GUGGCGACGUAGAAGGGUGACAUGAGGAUCACCCAUGUGCCGAUAUUUCUCGAGAUAUGUCGGCCACAGGAUAUACGUGCCAUC | – | – | 0.0401 µM | 0.056 µM
AGUUCCUCCGCAGGAUAUGUGCUCUUUAUCACAUGAGGAUCACCCAUGUCAGCCUAAACGGCGAGACAGAAGGGUGGUGGUGCC | – | – | 0.172 µM | 0.177 µM
UUAAUUAAUUAAGCGCAAGAUCACAUGAGGAUCACCCAUGUAUAGGAUAUCAGCUCGAUUAGAGCUGAGAAGGAUACAUAGCGC | 0.203 µM | 0.568 µM | – | –
CCGGAAGGUUAGGAUAUGCUUCCACAUAUCUAAGCAGAAGGAACCACAUGAGGAUCACCCAUGUUUAUGGGCCG | 0.262 µM | 0.261 µM | – | –
CCGAAUAAGCAGGAUAUCGAAUCGGAGACGAUUCGAGAAGGGUUAACAUGAGGAUCACCCAUGUUCCUUAACGG | 0.0191 µM | 0.0208 µM | – | –
GUUAUAAAGGUAGGAUAUAGUAUUAUAAUUAAAUUAGAAGGAUCUCACAUGAGGAUCACCCAUGUAAGAGGAUCACCCAUGUAG | 0.0207 µM | 0.0159 µM | – | –
GCGUUCUUGUAGAAGGUACAAGAAAACUAUUAUUAACACAUGAAACAUGAGGAUCACCCAUGUAGUAAGGAUAUACAUGAACGC | – | – | 0.0101 µM | 0.00718 µM
GUCAGCUGGUGAGGAUAUACAACACUGCUUCGGCAGUGUAUUAAGAUCACAUGAGGAUCACCCAUGUAGAAGGCACGAGCUGAU | 0.0131 µM | 0.207 µM | – | –
CUUAUGUAAGGAUAUCAGUAGUAAAAAAAUAAAAUUACUACUGAGAAGGUACAUGAGGAUCACCCAUGUCUUUC | 0.113 µM | 0.0505 µM | – | –
